Laboratory results from ChEMBL document CHEMBL1131566, “(E)-3-(2-(N-phenylcarbamoyl)vinyl)pyrrole-2-carboxylic acid derivatives. A novel class of glycine site antagonists” (J Med Chem, 1998).
pIC50, pKi: −log10 of the molar value. One block for each molecule: values may come before it.

Tests used:
[1] = target: T1, Glutamate receptor ionotropic, NMDA 1 (Rattus norvegicus, UniProt P35439); experiment: (§1) Inhibition of binding of [3H]glycine to N-methyl-D-aspartate glutamate receptor 1 from crude synaptic membranes prepared from adult rat cerebral cortex.; type: tissue-based
Outline: (§2)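 Crude synaptic membranes from adult rat cerebral cortex are incubated 20 min at 4 °C in 50 mM Tris/citrate pH 7.10 with 20 nM [³H]glycine. Compounds come from 5 mM DMSO stocks, seven concentrations (0.1 nM to 100 μM) in duplicate, with a reference control. Ki is fitted by nonlinear curve fitting from ≥6-point curves, geometric mean of ≥3 experiments. Displacement at 100 μM is given as %SB.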

[2] = target: T1, Glutamate receptor ionotropic, NMDA 1; experiment: as §1; type: tissue-based; remark: listed apart in the source
[3] = Compound was evaluated for its ability ot displace [3H]CPP binding to NMDA receptor/glutamate site
Outline: (§3)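 Rat cortical membrane binding, inhibition of [³H]CPP (NMDA glutamate site), [³H]AMPA or [³H]kainic acid. Compounds come from 5 mM DMSO stocks and are tested in duplicate at five concentrations (10 nM to 100 μM); a reference compound is included as control. Displacement at 100 μM is given as % specific binding.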

[4] = target: Glutamate receptor ionotropic, NMDA 1 (Rattus norvegicus) (UniProt P35439); experiment: Displacement of [3H]glycine binding to N-methyl-D-aspartate glutamate receptor 1 at 100 uM represented by the percent of specific binding(%SB); outline: as §2
[5] = Displacement of the [3H]CPP binding to NMDA receptor/glutamate site at 100 uM represented by the percent of specific binding(%SB); outline: as §3
[6] = target: Glutamate receptor ionotropic, kainate (Rattus norvegicus) (UniProt P22756+Q01812+P42260+P42264+Q63273); experiment: Displacement of [3H]-kainic acid in the Ionotropic glutamate receptor kainate at 100 uM represented by the percent of specific binding (%SB); type: protein-complex assay; outline: as §3
[7] = target: Glutamate receptor ionotropic, kainate; experiment: Inhibition of binding of [3H]-kainic acid to Ionotropic glutamate receptor kainate; type: protein-complex assay; outline: as §3
[8] = target: T2, Glutamate receptor ionotropic, AMPA (Rattus norvegicus) (UniProt P19491+P19492+P19493+P19490); experiment: (§4) Displacement of the [3H]AMPA binding to Ionotropic glutamate receptor AMPA at 100 uM represented by the percent of specific binding(%SB); type: protein-complex assay; outline: as §3
[9] = target: T3, Glutamate receptor ionotropic, AMPA (Rattus norvegicus, UniProt P19490+P19491+P19492+P19493); experiment: Inhibition of binding of [3H]AMPA to Ionotropic glutamate receptor AMPA; type: protein-complex assay; outline: as §3
[10] = target: Glutamate receptor ionotropic, NMDA 1 (Rattus norvegicus) (UniProt P35439); experiment: Compound was evaluated for its ability to displace [3H]-TCP binding to N-methyl-D-aspartate glutamate receptor 1. alpha value 0 indicates full antagonist.
Outline: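 [³H]TCP binding runs 2 h at 30 °C in Tris/5mM HCl pH 7.7 with 1 μM glutamic acid. Nonspecific binding is defined with 30 μM (+)-MK801. Glycine concentration-response curves are run in the presence of increasing test-compound concentrations to derive α.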

Glutamate NMDA receptor = experiment: Compound was evaluated for its ability ot displace [3H]CPP binding to N-methyl-D-aspartate glutamate receptor; type: protein-complex assay; outline: as §3
[11] = target: T4, Glutamate NMDA receptor (Rattus norvegicus) (UniProt P35439+Q00959+Q00960+Q00961+Q62645+Q8VHN2+Q9R1M7); experiment: Displacement of the [3H]CPP binding to N-methyl-D-aspartate glutamate receptor at 100 uM represented by the percent of specific binding(%SB); type: protein-complex assay; outline: as §3
[12] = target: Glutamate receptor ionotropic, NMDA 1 (Rattus norvegicus) (UniProt P35439); experiment: as §1; type: tissue-based; outline: as §2
[13] = target: Glutamate receptor ionotropic, kainate; experiment: Inhibition of binding of [3H]-kainic acid to Ionotropic glutamate receptor kainate in crude synaptic membranes prepared from adult rat cerebral cortex.; type: cell membranes; outline: as §3
[14] = target: T3, Glutamate receptor ionotropic, AMPA; experiment: as §4; type: protein-complex assay; outline: as §3
[15] = target: T2, Glutamate receptor ionotropic, AMPA (Rattus norvegicus); experiment: Displacement of the ligand in the Ionotropic glutamate receptor AMPA site at 100 uM represented by the percent of specific binding(%SB); type: protein-complex assay; outline: as §3
[16] = target: T4, Glutamate NMDA receptor (Rattus norvegicus); experiment: Displacement of the ligand in the N-methyl-D-aspartate glutamate receptor at 100 uM represented by the percent of specific binding(%SB); type: protein-complex assay

pKi [1]: 6.21
Compound: O=C(/C=C/c1c(C(=O)O)[nH]c2c1CCCC2)Nc1ccccc1

pIC50 [2]: 7.89
Compound: Oc1ccc(-c2c(O)nc3cc(Cl)cc(Cl)c3c2O)cc1

pKi [1]: 6.11
Compound: CCc1[nH]c(C(=O)O)c(/C=C/C(=O)Nc2ccccc2)c1C

pKi [1]: 6.08
Compound: CCc1c(C)[nH]c(C(=O)O)c1/C=C/C(=O)Nc1ccccc1

pKi [1]: 6.40
Compound: Cc1[nH]c(C(=O)O)c(/C=C/C(=O)Nc2ccccc2)c1C(C)C

pKi [1]: 5.94
Compound: O=C(/C=C/c1c(C(=O)O)[nH]c2c1CCC2)Nc1ccccc1

Log Ki [3]: > -4 | SB [4]: 100% | SB [5]: 0% | SB [6]: 5% | Log Ki [7]: > -4 | pKi [1]: 7.95 | SB [8]: 10% | pIC50 [9]: < 4.00
Compound: O=C(/C=C/c1c(C(=O)O)[nH]c(Br)c1Br)Nc1ccccc1

pKi [1]: 7.37
Compound: Cc1[nH]c(C(=O)O)c(/C=C/C(=O)Nc2ccccc2)c1I

Alpha [10]: 0 | SB [4]: 100% | SB [6]: 9% | Log Ki (Glutamate NMDA receptor): > -4 | Log Ki [7]: > -4 | pKi [1]: 6.70 | SB [11]: 0% | SB [8]: 0% | pIC50 [9]: < 4.00
Compound: Cc1[nH]c(C(=O)O)c(/C=C/C(=O)Nc2ccccc2)c1C

Compound: O=C(O)CCc1c(C(=O)O)[nH]c2cc(Cl)cc(Cl)c12
pIC50 [2]: 6.85

pKi [1]: 5.24
Compound: CC(=O)c1c(C)[nH]c(C(=O)O)c1/C=C/C(=O)Nc1ccccc1

Compound: Cc1c(/C=C/C(=O)Nc2ccccc2)c(C(=O)O)n(C)c1C
pKi [1]: < 4.00

Compound: Cc1c(-c2ccccc2)[nH]c(C(=O)O)c1/C=C/C(=O)Nc1ccccc1
pKi [1]: < 4.00

Compound: O=C(/C=C/c1c(-c2ccccc2)c[nH]c1C(=O)O)Nc1ccccc1
pKi [1]: < 4.00

Compound: O=C(/C=C/c1c(C(=O)O)[nH]c(-c2ccccc2)c1Br)Nc1ccccc1
pKi [1]: < 4.00

pKi [1]: 5.17
Compound: CCOc1c(C)[nH]c(C(=O)O)c1/C=C/C(=O)Nc1ccccc1

pKi [1]: 5.32
Compound: Cc1[nH]c(C(=O)O)c(/C=C/C(=O)Nc2ccccc2)c1OCc1ccccc1

pKi [1]: 6.50
Compound: Cc1[nH]c(C(=O)O)c(/C=C/C(=O)Nc2ccccc2)c1Cl

pIC50 [2]: 8.11
Compound: O=C(Nc1ccccc1)N[C@H]1C[C@H](C(=O)O)Nc2cc(Cl)cc(Cl)c21

pKi [1]: 7.45
Compound: O=C(/C=C/c1c(C(=O)O)[nH]c(I)c1I)Nc1ccccc1

Compound: Cc1[nH]c(C(=O)O)c(/C=C/C(=O)Nc2ccccc2)c1-c1ccccc1
pKi [1]: < 4.00

Compound: O=C(/C=C/c1cc(-c2ccccc2)[nH]c1C(=O)O)Nc1ccccc1
pKi [1]: < 4.00

Compound: O=C(/C=C/c1c(C(=O)O)[nH]c(-c2ccccc2)c1-c1ccccc1)Nc1ccccc1
pKi [1]: < 4.00

pKi [1]: 5.48
Compound: O=C(/C=C/c1c(Br)c[nH]c1C(=O)O)Nc1ccccc1

pIC50 [2]: 7.49
Compound: O=C(O)c1cc(O)c2c(I)cc(Cl)cc2n1

pKi [1]: 5.21
Compound: Cc1c(C(C)C)[nH]c(C(=O)O)c1/C=C/C(=O)Nc1ccccc1

Kb [12]: 470 nM
Compound: Cc1ccc2c(O)cc(=O)c(=O)[nH]c2c1

Alpha [10]: 0 | SB [12]: 100%
Compound: O=C(/C=C/c1c(C(=O)O)[nH]c2cc(Cl)cc(Cl)c12)Nc1ccccc1

pKi [1]: 4.20
Compound: Cc1cc(/C=C/C(=O)Nc2ccccc2)c(C(=O)O)[nH]1

Compound: Cc1c(-c2ccc(Cl)cc2Cl)[nH]c(C(=O)O)c1/C=C/C(=O)Nc1ccccc1
pKi [1]: < 4.00

Compound: O=C(/C=C/c1cc[nH]c1C(=O)O)Nc1ccccc1
pKi [1]: < 4.00

SB [4]: 100% | SB [6]: 0% | Log Ki [13]: > -4 | Log Ki (Glutamate NMDA receptor): > -4 | pIC50 [14]: < 4.00 | pKi [1]: 7.24 | SB [15]: 11% | SB [16]: 0%
Compound: Cc1[nH]c(C(=O)O)c(/C=C/C(=O)Nc2ccccc2)c1Br
